In brackets after ≈: the same amount, converted by molar mass. Activity calls are given as the source filed them. No cut-off for these calls is given here.
Legend:
[1] = tested on: Sporothrix schenckii; assay: Antifungal activity against Sporothrix schenckii after 48 hrs by broth microdilution method; type: functional
In short: (§1)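 NCCLS broth microdilution in RPMI 1640 buffered with MOPS; starting inoculum 1–5 × 10^3 CFU/mL; plates incubated at 35 °C; MIC read after 48 h.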

[2] = tested on: Trichomonas vaginalis; assay: Antitrichomonas activity against trophozoite stage of Trichomonas vaginalis clinical isolate assessed as cell viability under anaerobic condition after 48 hrs by trypan blue exclusion assay; type: functional
In short: (§2)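 Log-phase T. vaginalis grown in TYM with 10% FCS, vitamin mix and penicillin/streptomycin at 37 °C. Compounds were made as 100 µg/mL DMSO stocks and serially diluted in TYM down to 0.1 µg/mL; DMSO/TYM served as vehicle. Parasites were incubated anaerobically at 37 °C, and viability was checked by trypan blue exclusion from 3 to 48 h. MIC = lowest concentration killing all cells by 48 h; each test was repeated three times.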

[3] = tested on: Oryctolagus cuniculus; assay: In vivo spermicidal activity in Belgian rabbit assessed as decrease in pregnancy rate administered via intravaginal instillation measured 30 to 34 days post gestation period; type: functional, organism-based
In short: (§3)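 Young adult female Belgian rabbits. Compound was blended into K-Y Jelly, with plain jelly for controls. Two mL of jelly was instilled 10–12 cm deep into the vagina by catheter, with the animal supine.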

[4] = Selectivity index, ratio of IC50 for Lactobacillus jensenii ATCC 25258 to MIC for trophozoite stage of Trichomonas vaginalis clinical isolate
[5] = tested on: Trichomonas vaginalis; assay: Antitrichomonas activity against metronidazole-resistant trophozoite stage of Trichomonas vaginalis ATCC 50143 assessed as cell viability under anaerobic condition after 48 hrs by trypan blue exclusion assay; type: functional; settings: ATCC 50143, 48 h; in short: as §2
[6] = Selectivity index, ratio of IC50 for Lactobacillus jensenii ATCC 25258 to MIC for metronidazole resistant trophozoite stage of Trichomonas vaginalis ATCC 50143
[7] = tested on: Oryctolagus cuniculus; assay: In vivo spermicidal activity in Belgian rabbit assessed as decrease in pregnancy rate at 15 mg via intravaginal instillation measured 30 to 34 days post gestation period; type: functional; in short: as §3
[8] = tested on: Trichomonas vaginalis; assay: Potency index, ratio of metronidazole MIC to compound MIC for metronidazole-resistant trophozoite stage of Trichomonas vaginalis ATCC 50143; type: functional
[9] = tested on: Cryptococcus neoformans; assay: Antifungal activity against Cryptococcus neoformans after 48 hrs by broth microdilution method; type: functional; in short: as §1
[10] = Spermicidal activity in human sperms assessed as motility measured within 30 secs by phase contrast microscopy; type: functional, Sperm
In short: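 Liquefied human semen (0.05 mL) was added to 0.25 mL test solution and vortexed 10 s at low speed. Motile sperm were scored visually under phase contrast in five fields within 30 s; assays in triplicate; MEC = minimum effective concentration.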

[11] = tested on: Oryctolagus cuniculus; assay: In vivo spermicidal activity in Belgian rabbit assessed as decrease in litter size at 20 mg via intravaginal instillation measured 30 to 34 days post gestation period; type: functional; set-up: scale not given: the % may be the effect or the level left; in short: as §3
[12] = tested on: Oryctolagus cuniculus; assay: In vivo spermicidal activity in Belgian rabbit assessed as decrease in pregnancy rate at 10 mg via intravaginal instillation measured 30 to 34 days post gestation period; type: functional; in short: as §3
[13] = tested on: Oryctolagus cuniculus; assay: In vivo spermicidal activity in Belgian rabbit assessed as decrease in litter size at 15 mg via intravaginal instillation measured 30 to 34 days post gestation period; type: functional; set-up: scale not given: the % may be the effect or the level left; in short: as §3
[14] = tested on: Sperm; assay: Spermicidal activity in human sperm assessed as decrease in free thiol levels in sperm membrane at MEC after 15 mins by mBBr dye based fluorescence microscopy; type: functional, cell membranes
In short: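 Semen (0.5 mL) was incubated with 2.5 mL of compound at MEC, or saline, for 15 min at room temperature. Sperm were pelleted at 700×g, washed in PBS and labelled with 0.5 mM (final) mBBr for 15 min in the dark. After washing, cells were imaged by epifluorescence (UV1A filter) at equal exposure times.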

[15] = tested on: Candida parapsilosis; assay: Antifungal activity against Candida parapsilosis ATCC 22019 after 48 hrs by broth microdilution method; type: functional; settings: Lodderomyces parapsilosis, ATCC 22019, 48 h; in short: as §1
[16] = Toxicity in Lactobacillus jensenii ATCC 25258 after 72 hrs
[17] = tested on: Oryctolagus cuniculus; assay: In vivo spermicidal activity in Belgian rabbit assessed as decrease in litter size at 10 mg via intravaginal instillation measured 30 to 34 days post gestation period; type: functional; set-up: scale not given: the % may be the effect or the level left; in short: as §3
[18] = tested on: Candida albicans; assay: Antifungal activity against Candida albicans after 48 hrs by broth microdilution method; type: functional; in short: as §1
[19] = tested on: HeLa; assay: Cytotoxicity against human HeLa cells after 5 hrs by lactate dehydrogenase release assay; type: cell-based
In short: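 HeLa cells were seeded at 2×10^4/well in triplicate and grown 24 h at 37 °C in 5% CO2. The DMEM was then replaced with medium holding serially diluted compound, and plates were incubated 5 h. LDH release in the supernatant was measured colorimetrically at 490 nm, and IC50 was derived from it.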

[20] = tested on: Trichophyton mentagrophytes; assay: Antifungal activity against Trichophyton mentagrophytes after 48 hrs by broth microdilution method; type: functional; in short: as §1
[21] = tested on: Oryctolagus cuniculus; assay: In vivo spermicidal activity in Belgian rabbit assessed as decrease in pregnancy rate at 20 mg via intravaginal instillation measured 30 to 34 days post gestation period; type: functional; in short: as §3
[22] = tested on: Oryctolagus cuniculus; assay: In vivo spermicidal activity in Belgian rabbit assessed as decrease in litter size at 50 mg via intravaginal instillation measured 30 to 34 days post gestation period; type: functional; set-up: scale not given: the % may be the effect or the level left; in short: as §3
[23] = tested on: Trichomonas vaginalis; assay: Antitrichomonas activity against metronidazole-susceptible Trichomonas vaginalis in sc dosed mouse assessed as pustule formation at 5 ug administered daily measured after 7 days (reference value: 190 mm'2); type: functional
[24] = tested on: Oryctolagus cuniculus; assay: In vivo spermicidal activity in Belgian rabbit assessed as decrease in pregnancy rate at 50 mg via intravaginal instillation measured 30 to 34 days post gestation period; type: functional; in short: as §3
[25] = tested on: Oryctolagus cuniculus; assay: In vivo spermicidal activity in Belgian rabbit assessed as decrease in pregnancy rate at 25 mg via intravaginal instillation measured 30 to 34 days post gestation period; type: functional; in short: as §3
[26] = tested on: Oryctolagus cuniculus; assay: In vivo spermicidal activity in Belgian rabbit assessed as decrease in litter size at 25 mg via intravaginal instillation measured 30 to 34 days post gestation period; type: functional; set-up: scale not given: the % may be the effect or the level left; in short: as §3
[27] = tested on: Trichomonas vaginalis; assay: Antitrichomonas activity against Trichomonas vaginalis assessed as reduction in free thiol levels in parasite membrane at MIC after 24 hrs by fluorescence microscopy; type: functional, organism-based
[28] = tested on: Trichomonas vaginalis; assay: Antitrichomonas activity against metronidazole-susceptible Trichomonas vaginalis in sc dosed mouse assessed as pustule formation at 5 ug administered daily measured after 5 days (reference value: 109 mm'2); type: functional
[29] = tested on: Trichomonas vaginalis; assay: Antitrichomonas activity against metronidazole-susceptible Trichomonas vaginalis in sc dosed mouse assessed as spleen weight at 5 ug administered daily measured after 7 days (reference value: 0.59 g); type: functional

CCCCN1CCN(C(=S)SSC(=S)N2CCN(CCCC)CC2)CC1
MIC [1]: 114 µM (≈ 49.6 µg/mL) | MIC [2]: 14.3 µM (≈ 6.22 µg/mL) | Activity [3]: Dose-dependent effect | Selectivity Index [4]: 25 | MIC [5]: 28.7 µM (≈ 12.5 µg/mL) | Selectivity Index [6]: 12 | Efficacy [7]: 62.5% | Ratio [8]: 4 | MIC [9]: 114 µM (≈ 49.6 µg/mL) | MEC [10]: 0.001% | Activity [11]: 76% | Efficacy [12]: 37.5% | Activity [13]: 74% | Activity [14]: Active | MIC [15]: 57.4 µM (≈ 25 µg/mL) | IC50 [16]: 832 µM | Activity [17]: 67% | MIC [18]: 57.4 µM (≈ 25 µg/mL) | IC50 [19]: 359 µM | MIC [20]: 114 µM (≈ 49.6 µg/mL) | Efficacy [21]: 50%

N#CCCCN1CCN(C(=S)SSC(=S)N2CCN(CCCC#N)CC2)CC1
MIC [1]: 109 µM (≈ 49.8 µg/mL) | MIC [2]: 6.8 µM (≈ 3.11 µg/mL) | Activity [3]: Dose-dependent effect | Selectivity Index [4]: 368 | MIC [5]: 6.8 µM (≈ 3.11 µg/mL) | Activity [22]: 100% | Selectivity Index [6]: 368 | Activity [23]: 5.75 mm2 | Efficacy [24]: 100% | Ratio [8]: 16 | Efficacy [25]: 100% | MIC [9]: > 109 µM | MEC [10]: 0.001% | Activity [26]: 100% | Activity [27]: Active | Activity [28]: 15 mm2 | Efficacy [12]: 85.7% | MIC [15]: > 109 µM | Activity [29]: 0.3 g | IC50 [16]: 6110 µM | Activity [17]: 90% | MIC [18]: > 109 µM | IC50 [19]: 2510 µM | MIC [20]: 109 µM (≈ 49.8 µg/mL)

From ChEMBL document CHEMBL3792366, “Role of disulfide linkage in action of bis(dialkylaminethiocarbonyl)disulfides as potent double-Edged microbicidal spermicide: Design, synthesis and biology” (Eur J Med Chem, 2016)
